Data reported in ChEMBL document CHEMBL3774319, “Novel indole sulfides as potent HIV-1 NNRTIs” (Bioorg Med Chem Lett, 2016).

Experiments:
[1] = test system: Human immunodeficiency virus 1; experiment: Antiretroviral activity against HIV-1 infected in HEK293T cells assessed as inhibition of viral replication by single-cycle assay; format: functional, organism-based; settings: Human immunodeficiency virus 1, HEK-293T
In short: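 In vitro single-cycle, non-replicative phenotypic anti-HIV-1 assay; IC50 values derived from it.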

[2] = Cytotoxicity against HEK293T cells by MTT assay; format: cell-based, HEK-293T; settings: human
In short: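 HEK293T cells read out with a tetrazolium-based colorimetric assay to give toxicity values.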

[3] = Stability in ethanol solution containing sulfuric acid assessed as compound degradation at 0.10 mmol measured within 2 hrs by HPLC method; format: physicochemical

Compound | IC50 [1] [µM] | CC50 [2] [µM] | Stability [3]
CCOC(=O)c1[nH]c2ccc(Cl)cc2c1N(CC)c1ccccc1 | 1.2 | 22.8 | –
CCOC(=O)c1[nH]c2ccc(Cl)cc2c1C(SC)c1ccccc1 (racemic) | 0.039 | 26.1 | –
CCOC(=O)c1[nH]c2ccc(Cl)cc2c1C(SC)c1cccc(Cl)c1 (racemic) | 0.042 | 28.6 | –
CCOC(=O)c1[nH]c2ccc(Cl)cc2c1C(OC)c1cccc(Br)c1 (racemic) | 0.02 | 26.4 | –
CCOC(=O)c1[nH]c2ccc(Cl)cc2c1C(SC)c1cccc(C)c1 (racemic) | 0.038 | 29.6 | Stable
CCOC(=O)c1[nH]c2ccc(Cl)cc2c1C(OC)c1cccc(C)c1 (racemic) | 0.02 | 27.4 | Unstable
CCOC(=O)c1[nH]c2ccc(Cl)cc2c1C(SC)c1cc(C)cc(C)c1 (racemic) | 0.06 | 32 | –
CCOC(=O)c1[nH]c2ccc(Cl)cc2c1C(OC)c1cccc(Cl)c1 (racemic) | 0.033 | 26.8 | –
CSC(c1ccccc1)c1c[nH]c2ccc(Cl)cc12 (racemic) | 9.95 | 52.7 | –
